Compound activity: PubChem BioAssay, several laboratories
NS3 helicase inh = inhibitors of HCV NS3 helicase, primary screen, biochemical, Cy5 molecular beacon fluorescence; inhibition, % at 10.9 µM; NS3 helicase DNA unwinding; 290,000 tested, 0.56% active;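 active = inhibition above the mean of all tested compounds plus 3 SD, set per campaign, cut at about 35% in these data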;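 note: 0% = DMSO wells and 100% = thioflavine S control wells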
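Compound dosing – single dose, 10.9 µM nominal final, DMSO 0.8% final · System – NS3 helicase fragment of HCV · Buffer or medium – MOPS pH 6.5, MgCl2, DTT, Tween20, BSA · Signal – Cy5 beacon fluorescence read at start and 1 h · Also added – annealed dual-labelled DNA beacon duplex, ATP-started · Schedule – 1 h at 25 °C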
CHOP UPR activ = activators of apoptotic CHOP UPR arm, primary screen, cell-based, CHO-CHOP luciferase reporter, luminescence, uHTS; 330,000 tested, 0.34% active; UPR activation; percent of tunicamycin response over DMSO baseline; activation, % at 10 µM;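 active = at 10 µM dose, activation of 40% or more, normalized to positive control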;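 note: 100% = tunicamycin at 10 µg/mL and 0% = DMSO alone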
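Test system: CHO CHOP reporter cells. Input: 500 CHO-CHOP cells per well. Medium: F12 with 10% FBS. Technique: luciferase luminescence. Measure: percent activation relative to tunicamycin control. Dosing: 10 µM compound, 0.5% DMSO. Timing: 16-18 h cell attachment, then 6 h compound exposure, 37 °C.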
CHOP inhibitor = inhibitors of CHOP promoter induction, primary screen, cell-based, unfolded protein response, luciferase reporter; inhibition, % at 10 µM; CHO-K1 CHOP-promoter luciferase, tunicamycin-induced, 15-18 h; 220,000 tested, 3.8% active; AID 2732, 2010;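 active = compounds that reduced the stress-induced luciferase reporter signal by more than about 70% of percent inhibition, limit read from the data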;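 note: 0% = tunicamycin plus vehicle and 100% = wells without tunicamycin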
XBP1 UPR activ = activators of adaptive XBP1 UPR arm, primary screen, cell-based, CHO-XBP1 luciferase reporter, luminescence, uHTS. IRE1-XBP1 UPR activation; percent of tunicamycin response, DMSO as zero. activation, % at 20 µM. 330,000 tested, 0.33% active. AID 463104, 2010;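 active = versus positive control, 20 µM dose yields 30% or more activation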;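 note: 100% = tunicamycin at 10 µg/mL and 0% = DMSO only wells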
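Test system: CHO-XBP1 luciferase reporter cells | Buffer or medium: Serum-containing F12 medium, 10% FBS | Schedule: 6 h compound exposure at 37 °C, 5% CO2 | Detection: Steady-Glo luciferase glow luminescence, 10 min after reagent addition | Read-out basis: Activation, % of tunicamycin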
PfM18AAP inh = PfM18AAP inhibitors, malaria aminopeptidase, primary screen, biochemical, QFRET, recombinant enzyme; M18 aspartyl aminopeptidase (Plasmodium falciparum 3D7); H-Glu-NHMec fluorogenic cleavage; inhibition, % at 7.35 µM; 290,000 tested, 1.2% active; AID 1822, 2009;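 active = inhibition above the campaign mean inhibition over all tested compounds plus 3 SD, cut at about 28% in these data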;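 note: 0% = plate median of test compound wells and 100% = 2 mM ZnCl2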
p97 inhibitor = inhibitors of human p97 ATPase, primary screen, biochemical. Transitional endoplasmic reticulum ATPase (Homo sapiens), P55072. recombinant p97 ATPase, Kinase-Glo ATP luminescence, 3 h. inhibition, % at 8 µM. 220,000 tested, 0.42% active. AID 1481, 2009; in the data active = inhibition above about 15%;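 note: 0% = DMSO vehicle and 100% = wells lacking enzyme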
Target sequence (P55072 whole entry, looked up): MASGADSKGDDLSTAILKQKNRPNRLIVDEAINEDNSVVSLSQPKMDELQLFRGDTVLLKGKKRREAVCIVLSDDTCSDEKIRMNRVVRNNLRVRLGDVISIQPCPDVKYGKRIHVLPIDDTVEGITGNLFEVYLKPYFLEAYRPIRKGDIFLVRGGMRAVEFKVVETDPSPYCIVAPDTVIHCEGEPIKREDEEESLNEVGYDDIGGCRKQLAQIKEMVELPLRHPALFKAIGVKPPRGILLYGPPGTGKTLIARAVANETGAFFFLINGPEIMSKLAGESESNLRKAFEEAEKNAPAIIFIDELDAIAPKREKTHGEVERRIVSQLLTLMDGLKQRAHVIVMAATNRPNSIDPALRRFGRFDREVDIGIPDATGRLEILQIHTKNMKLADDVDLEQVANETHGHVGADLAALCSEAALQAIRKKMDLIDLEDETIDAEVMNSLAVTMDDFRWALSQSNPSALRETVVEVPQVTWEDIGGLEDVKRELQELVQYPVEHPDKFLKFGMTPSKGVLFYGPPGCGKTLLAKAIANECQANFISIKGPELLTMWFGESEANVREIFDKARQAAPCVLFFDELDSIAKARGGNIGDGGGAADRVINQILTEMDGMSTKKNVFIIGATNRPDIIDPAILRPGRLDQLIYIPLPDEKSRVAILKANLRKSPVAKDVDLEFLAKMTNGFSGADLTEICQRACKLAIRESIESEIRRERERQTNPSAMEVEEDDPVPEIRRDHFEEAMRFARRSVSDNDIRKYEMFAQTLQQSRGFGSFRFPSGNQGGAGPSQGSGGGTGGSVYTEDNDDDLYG
The depositor's hits bear a star; x = no result given; ! = not confirmed by another sample. Shown are actives, neighbours in structure and some others; about 4.5% of the full set was active somewhere.

SMILES	NS3 helicase inh	CHOP UPR activ	CHOP inhibitor	XBP1 UPR activ	PfM18AAP inh	p97 inhibitor
O=C(Nc1ccccc1Sc1ccccc1)c1ccccc1	-2	0	92*	2	2	1
COc1ccc(O)c(/C=N/n2c(-c3ccco3)csc2=Nc2cccnc2)c1	14	0	0	8	-1	1
Oc1ccc(N2CCN(C(c3ccncc3)c3nnnn3C3CCCC3)CC2)cc1 (configuration not stated)	0	-3	1	-2	37*	5
CCc1ccccc1NC(=O)CCS(=O)(=O)c1ccc(OC)cc1	20	0	x	-9	0	x
O=C(NC(=S)NCCC1=CCCCC1)c1cccnc1	4	2	-7	1	5	-1
CCc1ccc(C2CC(c3ccco3)=NN2S(C)(=O)=O)cc1 (configuration not stated)	9	-2	73*	-7	-16	-18
O=C(CCSc1ccccc1)NC1CCCCCC1	-2	6	12	-1	-6	-1
COc1ccc(-n2c(=S)[nH]c3cc(C(=O)N4CCN(c5ccccc5)CC4)ccc3c2=O)cc1	0	0	x	-7	6	x
Cc1nc(CCNC(=O)C2CCC(=O)N(Cc3cccc(F)c3)C2)sc1C (configuration not stated)	1	2	x	-4	-2	x
Nc1nc(SCc2nc3scc(-c4cccs4)c3c(=O)[nH]2)n[nH]1	6	-1	78*	-3	10	7
Cc1ccc(C(C)C)c(OCc2n[nH]c(=S)o2)c1	29	1	35	-1	2	3
CCCN(CCC)S(=O)(=O)c1ccc(C(=O)Nc2nnc(-c3cc(OC)cc(OC)c3)o2)cc1	3	11	85*	5	-17	3
CS(=O)(=O)N(Cc1ccc(C(=O)Nc2ccccc2Sc2ccccc2)cc1)c1ccccc1	-11	-2	77*	-2	-3	-3
C[C@@H]1CN([C@@H](C)CO)C(=O)c2cc(NC(=O)C3CC3)ccc2O[C@@H]1CN(C)Cc1ccc(Cl)c(Cl)c1	x	1	x	-1	x	x
O=C1C(=O)N(c2ccccc2)C(c2ccccc2[N+](=O)[O-])/C1=C(\O)c1ccccc1 (configuration not stated)	1	2	7	4	6	6
CC(=O)O[C@H]1CC(=O)OC(C)(C)C2CC(=O)[C@]3(C)C(CC[C@@](C)([C@@H](O[C@@H]4O[C@H](CO)[C@@H](O)[C@H](O)[C@H]4O)c4ccoc4)[C@@]34O[C@@H]4C(=O)O)[C@]21C (some centres not stated)	x	0	x	2	x	x
Cc1[nH]c2ccccc2c1C1C(c2ccccc2)=NN=C(C(C)C)N1O (configuration not stated)	-11	-2	72*	-1	-23	-4
Cc1sc(N)nc1C12CC3CC(CC(C3)C1)C2	-14	0	51	2	6	3
CCc1c(C)nc(SCC(=O)N2CC(C)OC(C)C2)[nH]c1=O (configuration not stated)	x	-2	x	1	x	x
Cc1cc2c(cc1C)CSC(c1ccc3ccccc3c1O)SC2	29	-2	65	-2	-16	5
OCCNCc1cc(Br)ccc1OCc1ccc(Cl)cc1Cl	-76	x	90*	x	2	-3
CC(=O)N1c2c(cc(Br)cc2S(=O)(=O)NCc2cccnc2)CC1C (configuration not stated)	4	0	-3	2	-6	1
Cc1ccc(NC(=O)c2cc(NC(=O)/C=C\C(=O)O)ccc2N2CCCCC2)cc1	28	x	x	x	7	x
Cc1ccccc1NC(=S)NC(NC(=O)COc1ccccc1)C(Cl)(Cl)Cl (configuration not stated)	9	1	83*	-3	7	7
CCOc1cc(C(=O)Nc2ccc(C(=O)NCCN(CC)CC)cc2)ccc1OCC(=O)N1CCOCC1	x	0	x	-3	x	x
SMILES	NS3 helicase inh	CHOP UPR activ	CHOP inhibitor	XBP1 UPR activ	PfM18AAP inh	p97 inhibitor
CNc1nc(Nc2ccccc2)nc(OCC(F)(F)F)n1	-27	-2	23	2	9	1
Cc1ccc2nc(NC(=O)c3ccc4c(c3)OCO4)sc2c1	1	5	93*	3	0	1
CN(C)CCCN1CC(C(=O)O)CC1=O (configuration not stated)	-2	-1	76*	-1	-1	3
CC(NC(=O)C(=O)N/N=C/c1ccccc1)c1ccccc1 (configuration not stated)	3	2	71*	3	1	2
COc1ccccc1NC(=O)Nc1nc(CC(=O)Nc2ccc(N(C)C)cc2)cs1	x	7	x	1	x	x
NC(=O)N/N=C/c1c(O)ccc2oc3c(c12)CCCC3	-2	-4	48	-3	26	6
O=C(NCCCN1CCOCC1)c1cccnc1SCc1ccccc1Cl	-12	0	6	-3	-10	2
O=c1c2ccc(Cl)cc2[nH]c(=S)n1CCC1=CCCCC1	-25	3	84*	1	0	-1
COc1ccc(C(=O)Nc2ccc(S(=O)(=O)N3CCCC3)cc2)cc1[N+](=O)[O-]	-10	2	x	-5	0	x
CCOC(=O)C1(CCCc2ccccc2)CCN(C(=O)CN2C(=O)CSC2=O)CC1	7	2	44	-3	2	0
COc1ccc(Oc2nc3ccccc3nc2C(F)(F)F)cc1	0	1	70*	-1	-7	2
Cc1ccc(-c2cc(C(F)F)nc(NCc3cccs3)n2)cc1	-2	1	91*	-2	-2	1
O=C1CSC2=NCN(c3ccc4c(c3)OCO4)CN12	-8	1	94*	-1	-1	3
CCOc1ccc(S(=O)(=O)N(CC)CC(=O)NCc2cccnc2)cc1	17	2	x	-2	1	x
COc1ccc(-c2cc3c(nn2)-c2ccccc2C3=O)cc1	-2	-5	78*	-6	2	-12
CC(C)=CCC/C(C)=C/CC/C(C)=C/CC/C(C)=C/CC1=C(C)C(=O)c2ccccc2C1=O	x	0	13	-4	x	x
CC(C)(O)C#Cc1ccc([C@@H]2C[C@H]3CN(c4ccccc4)C(=O)[C@]34CCCN24)s1	1	-2	95*	-2	1	-7
O=C(CCN1CCN(Cc2ccccc2)CC1)Nc1ccc(OCc2ccccc2)cc1	-26	3	70*	-3	-4	-7
S=C(NCCc1ccccc1)N1CCN(Cc2ccc(Cl)c(Cl)c2)CC1	15	-1	52	-1	-7	-2
Cc1ccc(CNC(=O)c2ccc(N3CCCC3=O)cc2)cc1	-2	-2	-7	1	-3	3
CCN(CC(=O)NCc1cccs1)S(=O)(=O)c1cccc(Br)c1	x	-1	x	-2	x	x
